Screening data as filed in PubChem BioAssay.
A selection: hits, their analogues and other compounds. The true share with any hit is near 2.8%.
GASC-1 inh – blocks human GASC-1 demethylase activity; AID 2099; GST-JMJD2C(1-420) H3K9me3 demethylation, DELFIA europium; actives 0.069% (n = 330,000); inhibition, % at 2.35 µM; Q9H3R0;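 active = more than half of a compound's replicate wells show inhibition beyond 50%, single wells judged on their own value; inconclusive = some, but no more than half, of replicates pass 50% inhibition; inactive = no replicate passes 50% inhibition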;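 also: signal counts dimethyl H3K9 product captured on neutravidin plate; 0% = median of DMSO wells and 100% = 0.3 times that DMSO median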
Target sequence (Q9H3R0 1-420 limits assumed): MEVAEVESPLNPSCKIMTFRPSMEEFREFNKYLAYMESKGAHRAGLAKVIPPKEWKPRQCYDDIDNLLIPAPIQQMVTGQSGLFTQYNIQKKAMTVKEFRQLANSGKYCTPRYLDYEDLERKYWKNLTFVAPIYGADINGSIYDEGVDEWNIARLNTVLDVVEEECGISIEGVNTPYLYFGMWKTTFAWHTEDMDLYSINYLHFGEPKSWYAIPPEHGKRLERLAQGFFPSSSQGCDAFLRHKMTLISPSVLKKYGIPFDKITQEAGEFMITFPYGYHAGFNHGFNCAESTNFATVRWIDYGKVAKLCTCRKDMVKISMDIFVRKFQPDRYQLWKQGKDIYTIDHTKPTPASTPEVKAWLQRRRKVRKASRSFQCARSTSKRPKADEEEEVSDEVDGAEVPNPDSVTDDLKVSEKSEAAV
T cell HTS – T cell immune modulators affecting CD8 T cell-vesicle binding | 2C CD8+ T cell-vesicle binding, flow cytometry; hits give low values | response (vesicle binding), % at 7 µM | actives 0.068% (n = 330,000) | AID 2052;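 active = response, share of CD8 T cells binding vesicles, and their 90th percentile fluorescence all below set limits, cut at about 80% in these data, passing the limit was not always enough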;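 also: values below 100% mean blocked vesicle binding to the CD8+ T cells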
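Incubation: binding step 1.5 h, 37 °C, antibody labelling 20 min, ice; system: murine 2C transgenic CD8+ T lymphocytes; technique: cytometric PE anti-B7-1 and Alexa647 anti-CD8 signals after 1% paraformaldehyde fixation; also added: QL9-charged Drosophila Ld/ICAM-1/B7-1 vesicles; control set: naked versus QL9-loaded vesicles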
Rtt109 HAT inh – C. albicans Rtt109 histone acetyltransferase inhibition; Q5AAJ8; purified Rtt109/Vps75, ThioGlo CoA-SH fluorescence, 4 h; inhibition, % at 34.9 µM; actives 0.16% (n = 330,000); AID 540336;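 active = inhibition of at least 50% in every replicate; inconclusive = best replicate reaches 50% inhibition but some replicates fall short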
GRIN3A LBD mod – modulates the human NR3A ligand-binding domain; NR3A LBD differential scanning fluorimetry, Tm shift; 0% = protein alone, 100% = glycine-bound protein; Tm shift relative to glycine control, % at 25 µM; actives 2.5% (n = 340,000); AID 1259313;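 active = melting temperature shift of at least 10% of the positive control shift, at one fixed dose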
The depositor's hits bear a star; ? = inconclusive; / = no result shown.

SMILES | GASC-1 inh | T cell HTS | Rtt109 HAT inh | GRIN3A LBD mod
CCc1ccccc1NC(=O)COc1ccc(N2CC(C(N)=O)CC2=O)cc1 (stereo not given) | -1.1 | 186.3 | -7.8 | -1.3
Cc1ccc(CNC(=O)C2CCN(S(=O)(=O)c3c(C)noc3C)CC2)cc1 | 0.0 | 173.6 | 6.1 | 0.4
CCCn1c(SC(C)C(=O)NC2CC2)nnc1-c1ccncc1 (stereo not given) | 8.6 | 408.6 | 1.6 | -2.3
CS(=O)(=O)c1ccc2nc(NC(=O)c3ccc(NS(=O)(=O)c4ccc(F)c(F)c4)cc3)sc2c1 | -0.8 | 330.5 | -0.8 | 23.6*
O=C(Nc1ccc(C2SCCS2)cc1)c1ccccc1 | -1.7 | 677.5 | / | 14.8*
N#C/C(=C\c1ccc(OC(=O)c2cccs2)cc1)c1nc2ccccc2[nH]1 | 0.7 | 312.2 | 3.1 | 6.9
O=C(/C=C/c1ccc2c(c1)OCCCO2)c1ccc2ccccc2c1O | -1.6 | 233.2 | 4.7 | 31.9*
COc1ccc(/C=N/NS(=O)(=O)c2ccccc2)cc1OC(=O)c1ccc(C)cc1 | 11.0 | 192.9 | -0.3 | 18.6*
COc1ccccc1C1CCN(C(=O)c2ccccc2)CC1 | 2.7 | 206.3 | -21.5 | 0.6
CCOc1ccc(C(=O)CCC(=O)N(CC)CC(=O)NCc2ccc(Cl)cc2)cc1 | -10.8 | 146.3 | -3.9 | 13.1*
Cc1ccc(C)c(OCCC(=O)Nc2ccc(S(=O)(=O)N3CCCC3)cc2)c1 | / | 168.7 | 6.1 | 0.2
COc1ccc(S(=O)(=O)N2CCN(c3cnccn3)CC2)cc1OC | 1.6 | 261.4 | -0.7 | 3.3
COc1ccc(NC(C)=O)cc1NC(=O)C1CCCN1C(=O)c1cccs1 (stereo not given) | / | / | -5.1 | 0.2
COc1ccc(NC(=O)c2ccc(S(=O)(=O)N(C)C)cc2)cc1OC | -3.6 | 235.2 | 9.4 | 20.2*
Cc1ccc(S(=O)(=O)/N=C(\N)c2ccc(Cl)cc2)cc1 | -5.1 | 172.5 | 1.4 | -0.4
Cn1cccc1-c1cc(C(=O)N/N=C/c2ccc([N+](=O)[O-])cc2)[nH]n1 | -8.1 | 368.7 | 13.0 | 27.9*
COc1ccc(C(=O)Nc2cc3c(cc2OC)CCCC3)cc1Br | -2.8 | 413.1 | 2.4 | 11.4*
C=C(CN(C)C)C(=O)c1ccc(C)cc1C | / | / | 0.0 | 14.0*
COc1ccc(/C=C2/SC(=S)N(CCCC(=O)Nc3ccc(O)cc3)C2=O)cc1 | 3.6 | 72.7 | -3.9 | 13.5*
COc1ccc2nc(NC(=O)CN3C(=O)NC4(CCCCC4)C3=O)sc2c1 | -19.2 | 423.5 | 52.0* | -2.4
O=C(CC1S/C(=N\S(=O)(=O)c2ccccc2)N(c2ccccc2)C1=O)Nc1ccc(F)cc1 (stereo not given) | 6.7 | 317.5 | 9.9 | 10.1*
S=C(c1cccs1)N1CCN(c2ccccc2)CC1 | / | / | -4.2 | -2.8
c1ccc(-c2csc(-c3ccc(-c4csnn4)cc3)n2)cc1 | 4.1 | 781.3 | -6.5 | 18.6*
O=C(NNC(=O)C12CC3CC(CC(C3)C1)C2)c1csc(N2CCOCC2)n1 | -19.1 | 327.1 | -4.3 | 3.0
COc1cc(NC(=S)NC(=O)c2ccccc2F)ccc1NC(=O)c1cccs1 | -9.7 | 106.4 | -2.5 | -5.3
SMILES | GASC-1 inh | T cell HTS | Rtt109 HAT inh | GRIN3A LBD mod
COC(=O)c1ccc2c(=O)[nH]c(COC(=O)c3[nH]c(C)c(C(C)=O)c3C)nc2c1 | 3.3 | 461.7 | 1.1 | -2.4
COc1ccc(/C(C)=N/NC(=O)c2nnn(-c3nonc3N)c2CN(C)c2ccccc2)cc1 | -6.9 | 40.1 | -13.8 | -14.1
Cc1ccc(C(=O)Nc2nc(COc3ccccc3)cs2)s1 | -6.2 | 878.9 | / | 29.4*
COc1ccc(NC(=O)NCCc2cccc(Cl)c2)cc1OC | 9.0 | 158.9 | -8.7 | 16.1*
O=C(Nc1ccccc1)Nc1cc([N+](=O)[O-])ccc1F | 11.8 | 427.4 | -12.8 | 19.8*
O=C(Nc1ccccc1)O[C@@H]1C[C@H]2CCC(=O)N3CC[C@@H](C1)[C@@H]23 | 7.0 | 283.6 | / | /
CCC(C)[C@@H](NC(=O)OC(C)(C)C)c1nnc(S(=O)(=O)Cc2cccc(C)c2)o1 (stereo not given in full) | -6.3 | / | 11.6 | 12.2*
CCOc1ccc(CNC(=O)C(=O)c2cn(CC(=O)N3CCOCC3)c3ccccc23)cc1OC | -7.2 | 61.3 | 0.1 | 0.2
Nc1ccc(C(=O)N/N=C/c2ccc(N3CCOCC3)s2)cc1 | -5.7 | 341.1 | -2.2 | 11.4*
FC(F)(F)c1cc(-c2ccccc2)nc(N2CCCCCC2)n1 | 1.0 | 232.5 | -15.1 | 10.8*
N#Cc1c(NC(=O)CCN2C(=O)c3ccccc3C2=O)oc(-c2ccccc2)c1-c1ccccc1 | 8.5 | 266.3 | -1.4 | -1.6
COc1cc(/C=N/NC(=O)c2cccs2)ccc1OCc1ccccc1 | -6.8 | 629.5 | -0.5 | 18.8*
COc1ccc(OC)c(CNC(=O)CCN2C(=O)COc3ccccc32)c1 | -31.1 | 298.2 | -4.7 | -0.3
NS(=O)(=O)c1cc(Cl)c(NC(=O)COC(=O)c2ccccn2)c(Cl)c1 | -3.7 | 185.7 | 8.9 | -1.2
CCCc1c(C(=O)N/N=C/c2ccc(OCc3ccccc3)c(OC)c2)nnn1-c1nonc1N | 21.7 | 194.1 | -11.0 | 12.5*
COc1ccc(OCC(=O)N/N=C/C(C)=C/c2ccco2)c(Br)c1 | 67.0* | 223.8 | 0.7 | -0.7
Cc1ccccc1OCC(=O)N/N=C/c1ccco1 | 29.9 | 201.6 | 6.2 | -0.1
COc1ccc(/C=C2\CCc3ccccc3C2=O)cc1O | -3.6 | 152.9 | 15.3 | -6.0
O=C(CCNS(=O)(=O)c1ccccc1)NNC(=O)COc1ccc(Cl)cc1 | / | 421.7 | -4.8 | -1.2
S=C1NC2(CCCCC2)Cc2ccccc21 | 3.5 | 284.7 | 50.5* | -3.8
COc1ccc(/C=C/C(=O)Nc2cc(F)ccc2C)cc1S(=O)(=O)N1CCOCC1 | -6.7 | 555.7 | 7.7 | -1.1
Cc1cc(-c2ccc(Br)cc2)n[nH]1 | 18.6 | 321.7 | 6.0 | 0.3
COC1CCCCC1NS(=O)(=O)c1ccc(Cl)cc1 (stereo not given) | 2.6 | 840.9 | 0.4 | 0.0
NC(=O)CSc1nc2scc(-c3ccc(Cl)cc3)c2c(=O)n1Cc1ccccc1 | -10.2 | 224.1 | -17.6 | 12.6*
CC(=O)c1ccc(NC(=O)c2cccc(NC(=O)c3ccccc3)c2)cc1 | 0.8 | 629.0 | 1.0 | -8.7
SMILES | GASC-1 inh | T cell HTS | Rtt109 HAT inh | GRIN3A LBD mod
N/C(=N\OC(=O)c1ccc2ccccc2c1)c1cccc([N+](=O)[O-])c1 | -3.5 | 127.2 | -2.9 | 35.0*
N#Cc1cccc(N=c2ssnc2Cl)c1 | -6.7 | / | -3.5 | 26.9*
CC(C)=CCc1cc([C@@H]2CC(=O)c3ccc(O)c(CC=C(C)C)c3O2)ccc1O | -5.8 | 204.3 | -5.0 | 11.0*
Cc1cccc(C)c1NC(=S)Nc1ccc(F)cc1 | -12.4 | / | 4.2 | 0.0
CC(C)(C)CC(=O)Nc1cc2c3c(c1)CCN3C(=O)CC2 | 1.8 | 293.5 | 2.8 | -0.1
Cc1ccc(-c2nc3ccccc3o2)cc1NC(=O)c1ccc2c(c1)OCO2 | 7.4 | 317.7 | -2.0 | -0.2
CN(C)c1ccc(C=NCC2COc3ccccc3O2)cc1 (stereo not given) | 0.6 | 182.5 | -2.8 | -1.9
CN(C)c1ncnc2c1ncn2C1CCCO1 (stereo not given) | / | / | -1.2 | 0.5
